{"data": "Experimental data from different studies", "FLT3 D835Y": "Receptor-type tyrosine-protein kinase FLT3 (FLT3, Homo sapiens, UniProt P36888, D835Y)", "FLT3 D835H": "Receptor-type tyrosine-protein kinase FLT3 (FLT3, Homo sapiens, UniProt P36888, D835H)", "FLT3 K663Q": "Receptor-type tyrosine-protein kinase FLT3 (FLT3, Homo sapiens, UniProt P36888, K663Q)", "FLT3": "Receptor-type tyrosine-protein kinase FLT3 (FLT3, Homo sapiens, UniProt P36888)", "FLT3 R834Q": "Receptor-type tyrosine-protein kinase FLT3 (FLT3, Homo sapiens, UniProt P36888, R834Q)", "FLT3 N841I": "Receptor-type tyrosine-protein kinase FLT3 (FLT3, Homo sapiens, UniProt P36888, N841I)", "FLT3 autoinhibited": "Receptor-type tyrosine-protein kinase FLT3, autoinhibited (FLT3, Homo sapiens, UniProt P36888)", "FLT3 ITD": "Receptor-type tyrosine-protein kinase FLT3 (FLT3, Homo sapiens, UniProt P36888, ITD)", "note": "Each line is one published result; the experiments were not run side by side."}
{"SMILES": "Cc1cc(NC(=O)c2cccc3cc(-c4cccc5[nH]nc(N)c45)ccc23)ccc1F", "target": "FLT3 D835Y", "assay": "enzyme activity, inhibitor", "conditions": "0.1 µM", "measurement": "activity vs control", "value": "98%"}
{"SMILES": "CC1CCCN1c1nccc(-c2cnn3ncccc23)n1 (stereo not drawn)", "target": "FLT3 D835H", "assay": "binding", "conditions": "1 µM", "measurement": "remaining binding", "value": "90%"}
{"SMILES": "O=C(c1ccc(Nc2nccc(-c3cc4ccccc4s3)n2)cc1)N1CCC(N2CCCC2)CC1", "target": "FLT3 K663Q", "assay": "binding, competition with immobilised ligand", "conditions": "1 µM", "measurement": "remaining binding", "value": "37%"}
{"SMILES": "COc1ncc2cc3ccccc3nc2c1C#N", "target": "FLT3", "assay": "cell-free assay, competition with immobilised ligand", "conditions": "5 µM", "measurement": "remaining binding", "value": "91%"}
{"SMILES": "NS(=O)(=O)c1cc(NC(=O)C2(c3ccccc3Cl)CC2)ccc1Oc1cccc(Cl)c1", "target": "FLT3 R834Q", "assay": "cell-free assay, competition with immobilised ligand", "conditions": "1 µM", "measurement": "remaining binding", "value": "100%"}
{"SMILES": "O=C(Nc1cnn(-c2csc(C(=O)NC3COC3)c2)c1)Nc1c(F)cccc1Cl", "target": "FLT3", "assay": "enzyme activity, inhibitor", "conditions": "5 µM", "measurement": "remaining activity", "value": "99.2%"}
{"SMILES": "O=C(NCCCN1CCOCC1)c1ccc(Nc2nccc(-c3cc4ccccc4s3)n2)cc1", "target": "FLT3 N841I", "assay": "binding, competition with immobilised ligand", "conditions": "1 µM", "measurement": "remaining binding", "value": "9.2%"}
{"SMILES": "C[C@H](NC(=O)c1cnc2n1[C@](C)(Cc1ccc(C#N)cc1)C(=O)N2c1cc(Cl)c(F)c(Cl)c1)C(=O)NC1(c2ccccn2)CC1", "target": "FLT3 K663Q", "assay": "cell-free assay, competition with immobilised ligand", "conditions": "1 µM", "measurement": "remaining binding", "value": "100%"}
{"SMILES": "Cc1ccc(C(=O)Nc2ccc(CN3CCN(C)CC3)c(C(F)(F)F)c2)cc1C#Cc1cnc2cccnn12", "target": "FLT3 R834Q", "assay": "enzyme activity, inhibitor", "conditions": "23.5 nM", "measurement": "remaining activity", "value": "5%"}
{"SMILES": "Oc1cccc(-c2nc(N3CCOCC3)c3oc4ncccc4c3n2)c1", "target": "FLT3", "assay": "cell-free assay", "conditions": "0.5 µM", "measurement": "remaining signal", "value": "87.1%"}
{"SMILES": "O=C(NCCCN1CCOCC1)c1ccc(Nc2ncc(Cl)c(-c3ccc(Cl)s3)n2)cc1", "target": "FLT3 D835H", "assay": "binding, competition with immobilised ligand", "conditions": "1 µM", "measurement": "remaining binding", "value": "3.1%"}
{"SMILES": "N#CCCc1ccc2c(c1)-c1[nH]c3ccc([N+](=O)[O-])cc3c1CC(=O)N2", "target": "FLT3", "assay": "cell-free assay", "conditions": "0.5 µM", "measurement": "remaining signal", "value": "15.1%"}
{"SMILES": "c1cnn2ncc(-c3ccnc(N4CCC45COC5)n3)c2c1", "target": "FLT3 D835Y", "assay": "binding", "conditions": "1 µM", "measurement": "remaining binding", "value": "62%"}
{"SMILES": "Fc1cccc(-n2cnc3c(NCc4nc5c(F)c(F)ccc5[nH]4)nc(N4CCOCC4)nc32)c1", "target": "FLT3 D835H", "assay": "binding, competition with immobilised ligand", "conditions": "10 µM", "measurement": "binding vs control", "value": "42%"}
{"SMILES": "Cc1cnc(Nc2ccc(C(=O)N3CCC(N4CCCC4)CC3)cc2)nc1-c1cc2ccccc2s1", "target": "FLT3 R834Q", "assay": "binding, competition with immobilised ligand", "conditions": "1 µM", "measurement": "remaining binding", "value": "6.2%"}
{"SMILES": "CN(CCCC(F)(F)F)c1nccc(-c2cnn3ncccc23)n1", "target": "FLT3", "assay": "binding", "conditions": "1 µM", "measurement": "remaining binding", "value": "63%"}
{"SMILES": "CCN(CC)CCNC(=O)c1c(C)[nH]c(/C=C2\\C(=O)Nc3ccc(F)cc32)c1C", "target": "FLT3", "assay": "cell-free assay", "conditions": "0.5 µM", "measurement": "remaining signal", "value": "2.71%"}
{"SMILES": "O=C1NC(c2ccccn2)Sc2ccccc21 (stereo not drawn)", "target": "Receptor-type tyrosine-protein kinase FLT3 (FLT3, Homo sapiens, UniProt P36888, D835V/ITD)", "assay": "cell-free assay, competition with immobilised ligand", "conditions": "1 µM", "measurement": "remaining binding", "value": "83%"}
{"SMILES": "CCN(CC)CCNC(=O)c1c(C)[nH]c(/C=C2\\C(=O)Nc3ccc(F)cc32)c1C", "target": "FLT3", "assay": "enzyme activity, inhibitor", "conditions": "0.1 µM", "measurement": "remaining activity", "value": "1%"}
{"SMILES": "O=C(c1cc2cc(O)ccc2[nH]1)c1cc2cc(O)ccc2[nH]1", "target": "FLT3", "assay": "cell-free assay", "conditions": "0.5 µM", "measurement": "remaining signal", "value": "3.53%"}
{"SMILES": "Cc1c(NC(=O)c2cc(C(N)=O)nc3cc(F)ccc23)c(C(F)(F)F)nn1Cc1ccc(C#N)cc1", "target": "FLT3", "assay": "cell-free assay, competition with immobilised ligand", "conditions": "1 µM", "measurement": "remaining binding", "value": "99%"}
{"SMILES": "N[C@H]1CCN(c2nccc(-c3cnn4ncccc34)n2)C1", "target": "FLT3 autoinhibited", "assay": "binding", "conditions": "1 µM", "measurement": "remaining binding", "value": "99%"}
{"SMILES": "CC(C)(C)c1nc(-c2cccc(NS(=O)(=O)c3c(F)cccc3F)c2F)c(-c2ccnc(N)n2)s1", "target": "FLT3", "assay": "enzyme activity, inhibitor, radiometric", "conditions": "1 µM", "measurement": "remaining activity", "value": "117%"}
{"SMILES": "CCCCN(CCCC)C(=O)CN1C[C@@H](c2cc(OC)c3c(c2)OCO3)[C@H](C(=O)O)[C@H]1CC(C)(C)CCC", "target": "FLT3 autoinhibited", "assay": "cell-free assay, competition with immobilised ligand", "conditions": "1 µM", "measurement": "remaining binding", "value": "97.4%"}
{"SMILES": "Nc1ncnc2occ(-c3ccc(NC(=O)Nc4cc(C(F)(F)F)ccc4F)cc3)c12", "target": "Receptor-type tyrosine-protein kinase FLT3 (FLT3, Homo sapiens, UniProt P36888, F691L/ITD)", "assay": "cell-free assay, inhibitor", "conditions": "20 µM", "measurement": "remaining signal", "value": "6.5%"}
{"SMILES": "CN(c1ccnc(CNc2nc(Nc3ccc4c(c3)CC(=O)N4)ncc2C(F)(F)F)n1)S(C)(=O)=O", "target": "FLT3 D835H", "assay": "cell-free assay, competition with immobilised ligand", "conditions": "1 µM", "measurement": "remaining binding", "value": "15%"}
{"SMILES": "Cc1cnc(-c2ccc(-c3ccc(NC(=O)Nc4c(F)cc(F)cc4F)cc3F)c3c2C(=O)NC3)[nH]1", "target": "FLT3 ITD", "assay": "enzyme activity, inhibitor", "conditions": "1 µM, 90 min", "measurement": "activity vs control", "value": "1.6%"}
{"SMILES": "CN(C)C1CCN(CC#Cc2nn(C3CCCC3)c3nc(NCc4ccccc4)ncc23)C1 (stereo not drawn)", "target": "FLT3", "assay": "enzyme activity, inhibitor, FRET", "conditions": "10 µM", "measurement": "inhibition", "value": "59%"}
{"SMILES": "C[C@H]1CCN(c2nccc(-c3cnn4ncccc34)n2)C1", "target": "FLT3 D835Y", "assay": "binding", "conditions": "1 µM", "measurement": "remaining binding", "value": "81%"}
{"SMILES": "O=C(c1ccc(Nc2ncc(Cl)c(-c3cc4ccccc4s3)n2)cc1)N1CCC(N2CCCC2)CC1", "target": "FLT3 ITD", "assay": "binding, competition with immobilised ligand", "conditions": "1 µM", "measurement": "remaining binding", "value": "6.2%"}
{"SMILES": "N#CC1(c2ccccn2)CCN(Cc2cc(C(=O)N3CCCC3)c(=O)n3ccccc23)CC1", "target": "FLT3 D835Y", "assay": "cell-free assay, competition with immobilised ligand", "conditions": "1 µM", "measurement": "remaining binding", "value": "71%"}
{"SMILES": "COc1ccnn2ncc(-c3ccnc(N(C)C)n3)c12", "target": "FLT3 D835H", "assay": "binding", "conditions": "1 µM", "measurement": "remaining binding", "value": "100%"}
{"SMILES": "CN([C@@H]1CCc2c(CC(=O)O)c3cc(S(C)(=O)=O)ccc3n2C1)S(=O)(=O)c1ccc(F)cc1", "target": "FLT3 N841I", "assay": "cell-free assay, competition with immobilised ligand", "conditions": "1 µM", "measurement": "remaining binding", "value": "100%"}
{"SMILES": "Cc1ccc(Nc2nccc(N(C)c3ccc4c(C)n(C)nc4c3)n2)cc1S(N)(=O)=O", "target": "FLT3", "assay": "enzyme activity, inhibitor", "conditions": "0.5 µM", "measurement": "remaining activity", "value": "40.7%"}
{"SMILES": "O=C(c1ccc(Nc2ncc(Cl)c(-c3ccc(Cl)s3)n2)cc1)N1CCC(N2CCCC2)CC1", "target": "FLT3 D835Y", "assay": "binding, competition with immobilised ligand", "conditions": "1 µM", "measurement": "remaining binding", "value": "1.1%"}
{"SMILES": "CN(C)c1ncc(F)c(-c2cnn3ncccc23)n1", "target": "FLT3 D835H", "assay": "binding", "conditions": "1 µM", "measurement": "remaining binding", "value": "86%"}
